Measurements from different studies.
Protocols differ between the studies behind these lines.
pknB: Serine/threonine-protein kinase PknB (pknB, Mycobacterium tuberculosis, UniProt P9WI81)
1-deoxy-D-xylulose 5-phosphate reductoisomerase: 1-deoxy-D-xylulose 5-phosphate reductoisomerase (Mycobacterium tuberculosis, UniProt P9WNS1)
DPP4: Dipeptidyl peptidase 4 (DPP4, Homo sapiens, UniProt P27487)
ENAH: Protein enabled homolog (ENAH, UniProt Q8N8S7)

SMILES | target | assay | setting | measurement | result
COc1cccc(-c2ccnc(Nc3ccc(N4CCN(C(=O)OC(C)(C)C)CC4)c(C(F)(F)F)c3)n2)c1 | pknB | enzyme activity, inhibitor |  | IC50 | > 20 µM
CC(=O)N(O)CCC(c1ccc(-c2ccsc2)cc1)P(=O)(O)O (centres unmarked) | 1-deoxy-D-xylulose 5-phosphate reductoisomerase | enzyme activity, inhibitor, absorbance | pH 7.5 | IC50 | 5.7 µM
CC(C)(C)OC(=O)N1CCN(c2ccc(Nc3nccc(-c4ccccc4)n3)cc2C(F)(F)F)CC1 | pknB | enzyme activity, inhibitor |  | IC50 | > 20 µM
CC(C)[C@H](N)C(=O)N1CCC[C@H]1C(=O)N[C@H](C(=O)N1CCC[C@H]1C(=O)NCC(=O)O)C(C)C | DPP4 | enzyme activity, inhibitor, absorbance | pH 8 | IC50 | 84.9 µM
CC(=O)N(O)CCC(c1ccc(-c2c(C)noc2C)cc1)P(=O)(O)O (centres unmarked) | 1-deoxy-D-xylulose 5-phosphate reductoisomerase | enzyme activity, inhibitor, absorbance | pH 7.5 | IC50 | 21.5 µM
CC(C)[C@H](N)C(=O)N1CCC[C@H]1C(=O)N[C@H](C(=O)N1CCC[C@H]1C(=O)N[C@@H](Cc1ccc(O)cc1)C(=O)O)C(C)C | DPP4 | enzyme activity, inhibitor, absorbance | pH 8 | IC50 | 80.7 µM
CC(=O)N[C@@H](CO)C(=O)N[C@@H](Cc1ccccc1)C(=O)N[C@@H](CCC(=O)O)C(=O)N[C@@H](Cc1ccccc1Cl)C(=O)N1CCC[C@H]1C(=O)N1CCC[C@H]1C(=O)N1CCC[C@H]1C(=O)N1CCC[C@H]1C(=O)N[C@H](C(=O)N[C@@H](CCC(=O)O)C(=O)N[C@@H](CC(=O)O)C(=O)N[C@@H](CC(=O)O)C(=O)N[C@@H](CC(C)C)C(N)=O)[C@@H](C)O | ENAH | binding, fluorescence |  | Kd | 1.43 µM
CN1[C@H]2CC[C@@H]1[C@@H](c1cc(-c3ccccc3)no1)[C@H](OC(c1ccc(F)cc1)c1ccc(F)cc1)C2 | Transporter (Slc6a2, Rattus norvegicus, UniProt Q63380) | ligand displacement, radioligand | cell membranes | Ki | 0.413 µM
CC(C)[C@H](N)C(=O)N1CCC[C@H]1C(=O)N[C@H](C(=O)N1CCC[C@H]1C(=O)N[C@H](C(=O)O)[C@@H](C)O)C(C)C | DPP4 | enzyme activity, inhibitor, absorbance | pH 8 | IC50 | 131 µM
CC(=O)N(O)CCC(c1ccc(-c2cccc(C)c2)cc1)P(=O)(O)O (centres unmarked) | 1-deoxy-D-xylulose 5-phosphate reductoisomerase | enzyme activity, inhibitor, absorbance | pH 7.5 | IC50 | 2.4 µM
CC(=O)N[C@@H](CO)C(=O)N[C@@H](Cc1ccccc1)C(=O)N[C@@H](CCC(=O)O)C(=O)N[C@@H](Cc1ccccc1Cl)C(=O)N1CCC[C@H]1C(=O)N1CCC[C@H]1C(=O)N1CCC[C@H]1C(=O)N1CCC[C@H]1C(=O)O | ENAH | binding, fluorescence |  | Kd | 4.6 µM
